Experimental data as given in ChEMBL document CHEMBL1133575 (J Med Chem, 2000).

How the values were obtained:
[1] = biological target: T1, Sodium-dependent dopamine transporter (Rattus norvegicus, UniProt P23977); test: Inhibition of [3H]DA Uptake at Dopamine transporter in rat cortex was measured by liquid scintillation spectrometry; assay type: tissue-based
[2] = biological target: T1, Sodium-dependent dopamine transporter; test: Binding Affinity to cocaine site of Dopamine transporter in caudate nuclei which was homogenized and incubated with [3H]mazindol.
Outline: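 Rat striatal membranes, washed in KRH buffer (pH 7.4, with 0.01 mM nialamide) and frozen at −80 °C, thawed at 75–125 ug protein/mL. Incubated with [3H]mazindol plus competitor for 60 min at 4 °C. […] Separated by GF/C filtration and counted by scintillation. IC50 fitted with LIGAND.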

[3] = biological target: Norepinephrine transporter (Rattus norvegicus, UniProt Q9WTR4); test: Compound was tested for Inhibition of [3H]NE Uptake in rat parietal/occipital cortex
Outline: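 [3H]NE uptake used rat parietal/occipital cortex synaptosomes in modified KRH buffer. Drug was preincubated for 30 min at 37 °C, then radiolabel was added for 5 min. Uptake was stopped with cold sodium-free buffer, filtered and counted by liquid scintillation. Specific uptake was defined with 1 uM desipramine.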

[4] = biological target: Sodium-dependent serotonin transporter (Rattus norvegicus, UniProt P31652); test: Compound was tested for Inhibition of [3H]5-HT Uptake in rat mid brain.; assay type: tissue-based
Outline: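 [3H]5-HT uptake used rat midbrain synaptosomes in modified KRH buffer. Drug was preincubated for 30 min at 37 °C, then tritiated substrate was added for 5 min. Uptake was stopped in cold sodium-free buffer, filtered and counted by scintillation. Specific uptake was defined with 10 uM fluoxetine.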

[5] = biological target: T1, Sodium-dependent dopamine transporter; test: Inhibition of [3H]DA Uptake at dopamine transporter in rat cortex was measured by liquid scintillation spectrometry; assay type: tissue-based
[6] = biological target: Sodium-dependent dopamine transporter (Homo sapiens, UniProt Q01959); test: Binding Affinity to cocaine site of dopamine transporter in caudate nuclei which was homogenized and incubated with [3H]mazindol.
Chain of Sodium-dependent dopamine transporter (Homo sapiens, UniProt Q01959) (Q01959 whole entry): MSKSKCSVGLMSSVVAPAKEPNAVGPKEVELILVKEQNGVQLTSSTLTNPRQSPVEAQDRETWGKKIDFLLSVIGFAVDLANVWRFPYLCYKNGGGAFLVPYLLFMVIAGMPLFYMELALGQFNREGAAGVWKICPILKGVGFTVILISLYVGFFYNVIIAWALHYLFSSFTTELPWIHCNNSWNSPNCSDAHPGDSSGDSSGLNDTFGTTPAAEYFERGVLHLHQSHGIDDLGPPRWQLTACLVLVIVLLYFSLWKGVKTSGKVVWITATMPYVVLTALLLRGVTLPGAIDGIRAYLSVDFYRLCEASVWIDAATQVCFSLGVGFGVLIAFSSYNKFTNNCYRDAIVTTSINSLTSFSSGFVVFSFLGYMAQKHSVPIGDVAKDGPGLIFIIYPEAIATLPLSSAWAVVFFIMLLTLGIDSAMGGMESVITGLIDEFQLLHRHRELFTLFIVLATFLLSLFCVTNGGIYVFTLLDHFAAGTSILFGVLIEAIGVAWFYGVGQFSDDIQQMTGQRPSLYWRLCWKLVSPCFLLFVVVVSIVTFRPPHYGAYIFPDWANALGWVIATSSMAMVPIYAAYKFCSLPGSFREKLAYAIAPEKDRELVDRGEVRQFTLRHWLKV

T1 sequence (P23977 whole entry): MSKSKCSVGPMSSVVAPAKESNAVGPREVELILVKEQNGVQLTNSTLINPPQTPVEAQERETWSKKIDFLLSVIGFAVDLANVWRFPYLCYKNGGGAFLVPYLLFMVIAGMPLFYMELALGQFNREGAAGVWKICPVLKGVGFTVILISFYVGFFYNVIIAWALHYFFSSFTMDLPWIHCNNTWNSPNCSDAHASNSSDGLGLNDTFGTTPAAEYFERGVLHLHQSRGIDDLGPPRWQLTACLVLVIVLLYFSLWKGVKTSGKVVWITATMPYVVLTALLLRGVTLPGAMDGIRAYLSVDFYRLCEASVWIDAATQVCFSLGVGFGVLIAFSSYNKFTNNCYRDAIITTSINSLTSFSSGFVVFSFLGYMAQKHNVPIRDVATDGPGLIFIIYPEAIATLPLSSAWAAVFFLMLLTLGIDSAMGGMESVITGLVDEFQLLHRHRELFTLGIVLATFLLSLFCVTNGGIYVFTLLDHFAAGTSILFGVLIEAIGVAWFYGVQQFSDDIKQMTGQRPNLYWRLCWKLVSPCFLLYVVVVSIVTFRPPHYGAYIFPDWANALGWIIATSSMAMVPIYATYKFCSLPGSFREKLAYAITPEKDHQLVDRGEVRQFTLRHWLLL
Chain of Sodium-dependent serotonin transporter (P31652 whole entry): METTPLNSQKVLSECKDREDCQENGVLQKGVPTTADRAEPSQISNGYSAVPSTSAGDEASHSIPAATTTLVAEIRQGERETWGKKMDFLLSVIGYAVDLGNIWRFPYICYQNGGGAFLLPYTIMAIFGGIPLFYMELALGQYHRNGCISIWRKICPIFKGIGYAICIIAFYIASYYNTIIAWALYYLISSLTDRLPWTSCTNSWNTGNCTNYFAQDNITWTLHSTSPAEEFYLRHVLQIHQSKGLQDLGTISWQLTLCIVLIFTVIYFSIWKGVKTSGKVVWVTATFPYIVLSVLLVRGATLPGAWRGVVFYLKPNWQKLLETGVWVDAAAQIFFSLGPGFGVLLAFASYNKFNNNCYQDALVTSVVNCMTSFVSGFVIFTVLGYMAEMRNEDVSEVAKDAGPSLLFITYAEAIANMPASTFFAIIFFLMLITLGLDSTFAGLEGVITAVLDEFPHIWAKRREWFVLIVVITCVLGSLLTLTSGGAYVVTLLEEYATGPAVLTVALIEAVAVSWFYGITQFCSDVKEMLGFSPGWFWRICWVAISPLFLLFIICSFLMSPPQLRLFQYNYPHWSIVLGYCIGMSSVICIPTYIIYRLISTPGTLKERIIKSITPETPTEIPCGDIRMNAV
Chain of Norepinephrine transporter (Q9WTR4 whole entry): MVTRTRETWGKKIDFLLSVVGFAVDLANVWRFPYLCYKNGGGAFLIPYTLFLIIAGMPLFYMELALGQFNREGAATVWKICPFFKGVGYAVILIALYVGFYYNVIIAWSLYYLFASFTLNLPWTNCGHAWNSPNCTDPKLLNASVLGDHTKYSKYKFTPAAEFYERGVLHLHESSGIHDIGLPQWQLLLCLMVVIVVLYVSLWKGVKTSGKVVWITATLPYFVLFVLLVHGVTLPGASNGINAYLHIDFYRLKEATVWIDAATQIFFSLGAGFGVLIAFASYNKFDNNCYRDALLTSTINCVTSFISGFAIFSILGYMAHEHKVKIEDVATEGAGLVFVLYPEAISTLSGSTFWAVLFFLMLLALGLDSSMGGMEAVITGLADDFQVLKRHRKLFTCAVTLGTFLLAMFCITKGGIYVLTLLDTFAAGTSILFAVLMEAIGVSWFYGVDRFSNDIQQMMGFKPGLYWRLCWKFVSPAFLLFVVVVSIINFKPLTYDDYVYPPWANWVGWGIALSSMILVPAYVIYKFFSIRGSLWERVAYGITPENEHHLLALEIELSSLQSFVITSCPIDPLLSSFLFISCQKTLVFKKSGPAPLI

SMILES | Ki [1] [µM] | Ki [2] [µM] | Ki [3] [µM] | Ki [4] [µM] | Ki [5] [µM] | Ki [6] [µM]
Cc1ccc(C(=O)C2CN(C)CCC2(O)c2ccc(C)cc2)cc1 (stereo not given) | 0.36 | 0.492 | 3.86 | 1.63 | – | –
CN1CCC(O)(c2ccc(Cl)c(Cl)c2)C([C@@H](O)c2ccc(Cl)c(Cl)c2)C1 (stereo not given in full) | – | – | – | – | 4.22 | 4.14
CN1CCC(O)(c2ccc(F)cc2)C(C(=O)c2ccc(F)cc2)C1 (stereo not given) [FLAZALONE] | – | – | – | – | 4.2 | 5.7
Cc1ccc([C@H](O)C2CN(C)CCC2(O)c2ccc(C)cc2)cc1 (stereo not given in full) | – | – | – | – | 15.8 | 10.7
CN1CCC(O)(c2ccc(Cl)cc2Cl)C([C@@H](O)c2ccc(Cl)cc2Cl)C1 (stereo not given in full) | – | – | – | – | 7.52 | 4.35
CN1CCC(O)(c2ccc(Cl)cc2Cl)C(C(=O)c2ccc(Cl)cc2Cl)C1 (stereo not given) | – | – | – | – | 5.85 | –
CN1CCC(O)(c2ccccc2)C(C(=O)c2ccccc2)C1 (stereo not given) | 2.59 | 4.42 | – | – | – | –
CN1CCC(O)(c2ccc(Cl)c(Cl)c2)C(C(=O)c2ccc(Cl)c(Cl)c2)C1 (stereo not given) | – | – | 0.177 | 2.38 | 0.051 | 0.0109
Cc1ccc(C2OC(=O)OC3(c4ccc(C)cc4)CCN(C)CC23)cc1 (stereo not given) | – | – | – | – | 9.48 | –
